Results of several laboratories.
Protocols differ between the studies behind these lines.
Target: High affinity nerve growth factor receptor (NTRK1, Homo sapiens, UniProt P04629)

Compound | effect on | mode | method | tested at | endpoint | result
CS(=O)(=O)N1CCCC(NC(=O)[C@H](CCC2CCCCC2)NC(=O)c2ccc(CNc3ncnc4c3nnn4-c3ccccc3)cc2)C1 (stereo partly drawn) | cell-free assay |  | competition with immobilised ligand | 0.1 µM | remaining binding | 100%
O=C(Nc1cccc(F)c1)Nc1cccc(C(=O)Nc2ccc3[nH]ncc3c2)c1 | enzyme activity | inhibitor | FRET | 1 µM | inhibition | 51.3%
COc1cc(-c2cn(C3CCc4ccccc4N(CC(F)(F)F)C3=O)nn2)ccc1-n1ccc(C)n1 (stereo not drawn) | cell-free assay |  | competition with immobilised ligand | 1 µM | remaining binding | 63%
CN(c1nccc(-c2cnn3ncccc23)n1)C1CC1 | cell-free assay |  |  | 1 µM | remaining signal | 100%
O=C(Nc1cnn(-c2csc(C(=O)NC3COC3)c2)c1)Nc1ccccc1Cl | enzyme activity | inhibitor |  | 5 µM | remaining activity | 100%
CCN(CC)CCNC(=O)c1c(C)[nH]c(/C=C2\C(=O)Nc3ccc(F)cc32)c1C | enzyme activity | inhibitor |  | 0.1 µM | remaining activity | 19%
CCS(=O)(=O)c1cc2cc(C[C@](O)(CC(C)(C)c3ccc(F)cc3C(N)=O)C(F)(F)F)[nH]c2cn1 | cell-free assay |  | competition with immobilised ligand | 1 µM | remaining binding | 82%
O=C(Nc1cccc(C(=O)Nc2ccc3[nH]ncc3c2)c1)Nc1ccccc1C(F)(F)F | enzyme activity | inhibitor | FRET | 1 µM | inhibition | 51.3%
O=C1NC(=O)c2cc(Nc3ccc(F)cc3)c(Nc3ccc(F)cc3)cc21 | cell-free assay |  |  | 0.5 µM | remaining signal | 93.6%
O=C(Nc1ccc2[nH]ncc2c1)c1cccc(NC(=S)Nc2ccc(F)cc2F)c1 | enzyme activity | inhibitor | FRET | 1 µM | inhibition | 67.3%
Cc1[nH]c(/C=C2\C(=O)Nc3ccc(F)cc32)c(C)c1C(=O)N[C@H]1CCN(C(=O)N(C)C)C1 | enzyme activity | inhibitor |  | 0.1 µM | remaining activity | 34%
Cc1ccc(NC(=O)c2ccc(C)c(C(F)(F)F)c2)cc1C#Cc1nn(C2CCC(O)CC2)c2ncnc(N)c12 (stereo not drawn) | cell-free assay |  |  | 10 µM | remaining signal | 72%
O=C(Nc1cnn2ccc(N3CCC[C@@H]3c3cc(F)ccc3F)nc12)N1CC[C@H](O)C1 | enzyme activity | inhibitor | FRET | 1 µM | inhibition | 100%
CCOCCn1cc(C(=O)Nc2ccc(-n3nc(-c4cccnc4)cc3C(F)(F)F)cn2)ccc1=O | cell-free assay |  | competition with immobilised ligand | 1 µM | remaining binding | 100%
CCN(CC)c1ccc(C2=NNC(=O)CC2C)cc1[N+](=O)[O-] (stereo not drawn) | enzyme activity | inhibitor |  | 10 µM | remaining activity | 118%
CN([C@@H]1CCc2c(CC(=O)O)c3cc(S(C)(=O)=O)ccc3n2C1)S(=O)(=O)c1ccc(F)cc1 | cell-free assay |  | competition with immobilised ligand | 1 µM | remaining binding | 100%
O=C(Nc1ccc2[nH]ncc2c1)c1cccc(NC(=S)Nc2cc(C(F)(F)F)cc(C(F)(F)F)c2)c1 | enzyme activity | inhibitor | FRET | 1 µM | inhibition | 51.3%
CCCOc1ccc(OC)c(F)c1C(=O)c1ccc(C(=O)N[C@@H]2CNC[C@H]2NC(=O)c2ccc3[nH]ncc3c2)cc1 | enzyme activity | inhibitor |  | 10 µM | remaining activity | 46%
COc1cc(/C=C/C(=O)CC(=O)/C=C/c2ccc(O)c(OC)c2)ccc1O | enzyme activity | inhibitor |  | 1 µM | activity vs control | 93%
Nc1cnc(N2CCc3cc(S(=O)(=O)Nc4c(F)cc(Cl)cc4F)cc(N4CCCC4=O)c32)nc1 | cell-free assay |  | competition with immobilised ligand | 1 µM | remaining binding | 100%
FC(F)c1nc2ccccc2n1-c1nc(N2CCOCC2)nc(N2CCOCC2)n1 | enzyme activity | inhibitor |  | 10 µM | remaining activity | 83%
O=C(Nc1ccc(I)cc1)Nc1cccc(C(=O)Nc2ccc3[nH]ncc3c2)c1 | enzyme activity | inhibitor | FRET | 1 µM | inhibition | 47.4%
C[C@@H]1CCN(C(=O)CC#N)C[C@@H]1N(C)c1ncnc2[nH]ccc12 | cell-free assay |  |  | 0.5 µM | remaining signal | 94.1%
CC(=O)N1CCC(c2ccc(C(=O)NC(=N)N)cc2C(F)(F)F)CC1 | cell-free assay |  | competition with immobilised ligand | 1 µM | remaining binding | 100%
Cc1ccc(NC(=O)c2ccc(CN3CCN(C)CC3)cc2)cc1Nc1nc(-c2cccnc2)cs1 | cell-free assay |  |  | 0.5 µM | remaining signal | 97.1%
O=C(Nc1cnn(-c2csc(C(=O)NC3COC3)c2)c1)Nc1c(F)cccc1Cl | enzyme activity | inhibitor |  | 5 µM | remaining activity | 87.8%
O=C(Nc1cccc(C(=O)Nc2ccc3[nH]ncc3c2)c1)Nc1ccccc1F | enzyme activity | inhibitor | FRET | 1 µM | inhibition | 42.7%
O=C(NCc1ncc(C(F)(F)F)cc1Cl)c1ccc2c(c1)C1(CCS(=O)(=O)CC1)[C@@H](C1CC1)N2S(=O)(=O)c1ccc(F)cc1 | cell-free assay |  | competition with immobilised ligand | 1 µM | remaining binding | 75%
FC(F)(F)Oc1cccc(-c2cnc3ccc(-c4ccncc4)nn23)c1 | enzyme activity | inhibitor | radiometric | 5 µM | activity vs control | 15%
CC(C)(C)c1nc(-c2cccc(NS(=O)(=O)c3c(F)cccc3F)c2F)c(-c2ccnc(N)n2)s1 | enzyme activity | inhibitor | radiometric | 1 µM | remaining activity | 78%
